Results of several laboratories.
Lines come from different studies, so protocols differ. pIC50: −log10 of the molar value.
Cell line: MCF7
Observed: cell growth or viability

N[C@@H](Cc1ccc(N(CCCl)CCCl)cc1)C(=O)O
pIC50 (CCK-8; 48 h): < 4.30

CCN1C(=O)SC[C@H]1[C@@]1(O)C[C@H]2C[C@@H](CC[C@H](C)/C=C\C=C\CC/C(C)=C\C(=O)O2)O1
pIC50 (MTT; 72 h): 6.02

COc1c2c(cc3c1OCO3)[C@]13C=C[C@H](OC)C[C@@H]1[N@](C2)C[C@H]3OC(=O)c1ccc2ccccc2c1
pIC50 (WST-1): < 5.00

O=C(Oc1ccc(I)cc1)[c-]1cccc1.[Fe+2].c1cc[cH-]c1
pIC50 (MTT; 72 h): 3.59

CO[C@]1([C@@H]2CSC(=O)N2C2CCCC2)C[C@H]2C[C@@H](CC[C@H](C)/C=C\C=C\CC/C(C)=C\C(=O)O2)O1
pIC50 (MTT; 72 h): 5.28

C[C@]12C[C@@H](O)[C@H]3[C@@H](CC[C@]4(O)C[C@@H](O)C[C@@H](O)[C@]34CO)[C@@]1(O)CC[C@@H]2c1cn(Cc2ccccc2)nn1
pIC50 (resazurin; 72 h): < 4.00

[Cl-].[Cl-].[Co+2]
pIC50 (MTT; 48 h): < 3.82

COCO[C@@H]1[C@H]2OC(C)(C)O[C@H]2[C@H](O[C@H]2C[C@H]3OC(C)(C)OC[C@]34[C@@H]3[C@@H](CC[C@]4(O)C2)[C@@]2(O)CC[C@H](CO)[C@@]2(C)C[C@H]3OCOC)O[C@H]1C
pIC50 (resazurin; 72 h): < 4.00

O=C(Oc1ccc(-n2cccc2)cc1)[c-]1cccc1.[Fe+2].c1cc[cH-]c1
pIC50 (MTT; 72 h): 5.85

C/C1=C/C(=O)O[C@@H]2C[C@@H](CC[C@H](C)/C=C\C=C\CC1)O[C@@](OC(=O)c1ccccc1)([C@@H]1CSC(=O)N1)C2
pIC50 (MTT; 72 h): 6.28

N.N.[Cl][Pt][Cl]
pIC50 (MTT): 5.00

c1ccc2c(c1)CCc1c-2[nH]c2ccccc12
pIC50 (MTT; 72 h): < 4.12

C=C(C)C(=O)O[C@H]1CC2=C[C@@H](C/C(C)=C/[C@H]3OC(=O)C(=C)[C@H]13)OC2=O
pIC50 (MTT; 24 h): 5.64

N.N.[Cl][Pt][Cl]
pIC50 (SRB; 48 h): 5.02

C/C1=C/C(=O)O[C@@H]2C[C@@H](CC[C@H](C)/C=C\C=C\CC1)O[C@@](O)([C@@H]1CSC(=O)N1Cc1ccccc1)C2
pIC50 (MTT; 72 h): 6.20

COc1c2ccoc2cc2oc(=O)ccc12
pIC50 (WST-1; 48 h): 4.46

CO[C@]1([C@@H]2CSC(=O)N2Cc2ccccc2)C[C@H]2C[C@@H](CC[C@H](C)/C=C\C=C\CC/C(C)=C\C(=O)O2)O1
pIC50 (MTT; 72 h): 6.11

N.N.O=C([O-])C1(C(=O)[O-])CCC1.[Pt+2]
pIC50 (MTT; 96 h): < 4.00

C/C1=C/C(=O)O[C@@H]2C[C@@H](CC[C@H](C)/C=C\C=C\CC1)O[C@@](O)([C@@H]1CSC(=O)N1CO)C2
pIC50 (MTT; 72 h): 6.92

COc1ccc(/C=C\c2cc(OC)c(OC)c(OC)c2)cc1
pIC50 (SRB; 48 h): 8.32
